Test results taken from ChEMBL document CHEMBL1240456, “Synthesis and antimicrobial activity of some new thiazole, thiophene and pyrazole derivatives containing benzothiazole moiety” (2010).
Converted amounts (≈) assume the structure as drawn.

What was measured:
Format in all cases: functional
Staphylococcus aureus [1] = test: Antimicrobial activity against Staphylococcus aureus ATCC 25923 after 24 hrs by agar diffusion assay
Method in brief: (§1)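 Filter-paper disks (5 mm) loaded with test solution at 1 mg/mL in DMF, placed on agar seeded with the bacterium, in triplicate. DMF alone served as control. Plates incubated at 37 °C for 24 h. Read-out is the mean diameter of the inhibition zone in mm.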

Pseudomonas [2] = test: Antimicrobial activity against Pseudomonas phaseolicola GSPB 2828 after 24 hrs by agar diffusion assay; method in brief: as §1
Pseudomonas [3] = test: Antimicrobial activity against Pseudomonas phaseolicola GSPB 2828 after 24 hrs by microdilution assay; conditions: GSPB 2828, 24 h
Method in brief: (§2)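 Broth microdilution in Müller-Hinton broth, run only for compounds giving zones >12 mm. Stock at 1000 µg/mL in DMF, then twofold dilutions of 500 down to 3.125 µg/mL. Wells inoculated with 10^6 CFU/mL.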

Aspergillus fumigatus [4] = test: Antimicrobial activity against Aspergillus fumigatus after 48 hrs by agar diffusion assay
Fusarium oxysporum [5] = test: Antimicrobial activity against Fusarium oxysporum after 48 hrs by agar diffusion assay
Streptococcus pyogenes [6] = test: Antimicrobial activity against Streptococcus pyogenes ATCC 19615 after 24 hrs by microdilution assay; conditions: ATCC 19615, 24 h; method in brief: as §2
Aspergillus fumigatus [7] = test: Antimicrobial activity against Aspergillus fumigatus after 48 hrs by microdilution assay
Method in brief: (§3)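 Broth microdilution in Sabouraud liquid medium, run only for compounds giving zones >12 mm. Stock at 1000 µg/mL in DMF, then twofold dilutions of 500 down to 3.125 µg/mL. Wells inoculated with 10^6 CFU/mL.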

Staphylococcus aureus [8] = test: Antimicrobial activity against Staphylococcus aureus ATCC 25923 after 24 hrs by microdilution assay; conditions: ATCC 25923, 24 h; method in brief: as §2
Pseudomonas fluorescens [9] = test: Antimicrobial activity against Pseudomonas fluorescens S 97 after 24 hrs by agar diffusion assay; method in brief: as §1
Streptococcus pyogenes [10] = test: Antimicrobial activity against Streptococcus pyogenes ATCC 19615 after 24 hrs by agar diffusion assay; method in brief: as §1
Fusarium oxysporum [11] = test: Antimicrobial activity against Fusarium oxysporum after 48 hrs by microdilution assay; method in brief: as §3
Pseudomonas fluorescens [12] = test: Antimicrobial activity against Pseudomonas fluorescens S 97 after 24 hrs by microdilution assay; conditions: S 97, 24 h; method in brief: as §2

SMILES | MIC (Pseudomonas [3]) [µg/mL] | MIC (Streptococcus pyogenes [6]) [µg/mL] | MIC (Aspergillus fumigatus [7]) [µg/mL] | MIC (Staphylococcus aureus [8]) [µg/mL] | MIC (Fusarium oxysporum [11]) [µg/mL] | MIC (Pseudomonas fluorescens [12]) [µg/mL] | inhibition zone (IZ) (Staphylococcus aureus [1]) [mm] | inhibition zone (IZ) (Pseudomonas [2]) [mm] | inhibition zone (IZ) (Aspergillus fumigatus [4]) [mm] | inhibition zone (IZ) (Fusarium oxysporum [5]) [mm] | inhibition zone (IZ) (Pseudomonas fluorescens [9]) [mm] | inhibition zone (IZ) (Streptococcus pyogenes [10]) [mm]
Nc1sc2c(c1C(=O)Nc1nc3ccccc3s1)CCCC2 | 100 (≈ 304 µM) | 6.25 (≈ 19 µM) | 50 (≈ 152 µM) | 6.25 (≈ 19 µM) | 100 (≈ 304 µM) | 100 (≈ 304 µM) | 38 | 14 | 19 | 15 | 16 | 38
O=C1CSC(CC(=O)Nc2nc3ccccc3s2)=N1 | 100 (≈ 343 µM) | 25 (≈ 85.8 µM) | 50 (≈ 172 µM) | 25 (≈ 85.8 µM) | 100 (≈ 343 µM) | 6.25 (≈ 21.5 µM) | 26 | 14 | 20 | 16 | 37 | 25
O=C(N[C@H](CO)[C@H](O)c1ccc([N+](=O)[O-])cc1)C(Cl)Cl [CHLORAMPHENICOL] | 6.25 (≈ 19.3 µM) | 3.12 (≈ 9.67 µM) | – | 3.12 (≈ 9.67 µM) | – | 6.25 (≈ 19.3 µM) | 42 | 37 | – | – | 38 | 44
Cc1cc(C)c2c(n1)[nH]n1c(=N)c(C(=O)Nc3nc4ccccc4s3)nnc21 | 100 (≈ 256 µM) | 100 (≈ 256 µM) | 50 (≈ 128 µM) | 100 (≈ 256 µM) | 25 (≈ 64 µM) | 12.5 (≈ 32 µM) | 14 | 15 | 19 | 26 | 32 | 15
O=C(Nc1nc2ccccc2s1)c1c(Nc2ccccc2)n[nH]c1/N=C\c1cn(-c2ccccc2)nc1-c1ccccc1 | 100 (≈ 172 µM) | 6.25 (≈ 10.8 µM) | 100 (≈ 172 µM) | 3.12 (≈ 5.38 µM) | 25 (≈ 43.1 µM) | 50 (≈ 86.1 µM) | 44 | 15 | 14 | 26 | 19 | 37
O=c1c2c(Nc3ccccc3)n[nH]c2ncn1-c1nc2ccccc2s1 | 6.25 (≈ 17.3 µM) | 100 (≈ 277 µM) | 100 (≈ 277 µM) | 100 (≈ 277 µM) | 50 (≈ 139 µM) | 100 (≈ 277 µM) | 15 | 38 | 15 | 19 | 15 | 15
C[C@@H]1C[C@@H]([C@H](O)CC2CC(=O)NC(=O)C2)C(=O)[C@@H](C)C1 [CYCLOHEXIMIDE] | – | – | 3.12 (≈ 11.1 µM) | – | 3.12 (≈ 11.1 µM) | – | – | – | 42 | 43 | – | –
CC(=O)OCC1=C(C(=O)O)N2C(=O)[C@@H](NC(=O)Cc3cccs3)[C@H]2SC1 [CEPHALOTHIN] | 6.25 (≈ 15.8 µM) | 6.25 (≈ 15.8 µM) | – | 6.25 (≈ 15.8 µM) | – | 6.25 (≈ 15.8 µM) | 36 | 38 | – | – | 37 | 37

Second part, led by results:

MIC (Pseudomonas [3]) [µg/mL] | MIC (Streptococcus pyogenes [6]) [µg/mL] | MIC (Aspergillus fumigatus [7]) [µg/mL] | MIC (Staphylococcus aureus [8]) [µg/mL] | MIC (Fusarium oxysporum [11]) [µg/mL] | MIC (Pseudomonas fluorescens [12]) [µg/mL] | SMILES | inhibition zone (IZ) (Staphylococcus aureus [1]) [mm] | inhibition zone (IZ) (Pseudomonas [2]) [mm] | inhibition zone (IZ) (Aspergillus fumigatus [4]) [mm] | inhibition zone (IZ) (Fusarium oxysporum [5]) [mm] | inhibition zone (IZ) (Pseudomonas fluorescens [9]) [mm] | inhibition zone (IZ) (Streptococcus pyogenes [10]) [mm]
50 (≈ 130 µM) | 100 (≈ 260 µM) | 100 (≈ 260 µM) | 12.5 (≈ 32.5 µM) | 12.5 (≈ 32.5 µM) | 100 (≈ 260 µM) | Nc1c(C(=O)Nc2nc3ccccc3s2)sc(=S)n1-c1ccccc1 | 32 | 20 | 16 | 31 | 16 | 14
50 (≈ 106 µM) | 6.25 (≈ 13.3 µM) | – | 6.25 (≈ 13.3 µM) | 100 (≈ 213 µM) | 50 (≈ 106 µM) | Nc1c(C(=O)c2ccccc2)sc(Nc2ccccc2)c1C(=O)Nc1nc2ccccc2s1 | 38 | 19 | – | 14 | 20 | 37
100 (≈ 255 µM) | 100 (≈ 255 µM) | 50 (≈ 127 µM) | 100 (≈ 255 µM) | 100 (≈ 255 µM) | 100 (≈ 255 µM) | N#C/C(C(=O)Nc1nc2ccccc2s1)=C1\SCC(=O)N1c1ccccc1 | 15 | 15 | 19 | 14 | 17 | 14
100 (≈ 209 µM) | 6.25 (≈ 13.1 µM) | – | 12.5 (≈ 26.2 µM) | 50 (≈ 105 µM) | 50 (≈ 105 µM) | Nc1[nH]nc(-c2cn(-c3ccccc3)nc2-c2ccccc2)c1C(=O)Nc1nc2ccccc2s1 | 32 | 14 | – | 19 | 20 | 38
50 (≈ 114 µM) | 6.25 (≈ 14.3 µM) | 12.5 (≈ 28.5 µM) | 3.12 (≈ 7.13 µM) | 100 (≈ 228 µM) | – | CCOC(=O)c1sc(Nc2ccccc2)c(C(=O)Nc2nc3ccccc3s2)c1N | 43 | 19 | 31 | 14 | – | 38
100 (≈ 221 µM) | 100 (≈ 221 µM) | 6.25 (≈ 13.8 µM) | 50 (≈ 110 µM) | 100 (≈ 221 µM) | 50 (≈ 110 µM) | N#C/C(C(=O)Nc1nc2ccccc2s1)=C1/SC=C(c2ccccc2)N1c1ccccc1 | 19 | 14 | 38 | 15 | 19 | 15
100 (≈ 213 µM) | 100 (≈ 213 µM) | 25 (≈ 53.4 µM) | 100 (≈ 213 µM) | 6.25 (≈ 13.3 µM) | 50 (≈ 107 µM) | O=C(Nc1nc2ccccc2s1)c1c(Nc2ccccc2)nn2c(-c3cccs3)ccnc12 | 14 | 15 | 26 | 37 | 18 | 15
25 (≈ 60 µM) | 6.25 (≈ 15 µM) | 100 (≈ 240 µM) | 25 (≈ 60 µM) | 100 (≈ 240 µM) | 50 (≈ 120 µM) | Cc1cc(O)n2nc(Nc3ccccc3)c(C(=O)Nc3nc4ccccc4s3)c2n1 | 25 | 26 | 14 | 15 | 19 | 37
